From ChEMBL document CHEMBL3992509, “Discovery of a Highly Potent, Selective, and Metabolically Stable Inhibitor of Receptor-Interacting Protein 1 (RIP1) for the Treatment of Systemic Inflammatory Response Syndrome” (J Med Chem, 2017) come the findings set out here.

Activity calls are given as the source filed them. No cut-off for these calls is given here.

One series deals with Brain. As to the kind of experiment: Drug uptake in C57BL/6J mouse brain at 20 mg/kg, iv after 2 hrs by LC-MS/MS analysis. The format is ADME, organism-based. The note with it: in vivo.
Series [1] has as its target Indoleamine 2,3-dioxygenase 1 (Homo sapiens, UniProt P14902). Nature of the series: Inhibition of recombinant human IDO expressed in Escherichia coli assessed as reduction in kynurenine production at 200 uM using L-tryptophan as substrate after 3 hrs by methylene blue dye based assay. Put shortly:
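Reaction mix: 50 mM MES pH 6.5, 20 mM ascorbate, 2250 U/mL catalase, 10 μM methylene blue, 200 μM L-Trp, 100 nM recombinant IDO, 200 μM compound or DMSO. Incubated 37 °C for 3 h; kynurenine colour read at 321 nm.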

Series [2] is described as follows: Oral bioavailability in C57BL/6J mouse at 10 mg/kg by LC-MS/MS analysis. The format is ADME, organism-based. The note with it: in vivo. The method in brief:
(§1)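 C57BL/6 mice (n = 3) dosed IV, IP or PO; blood sampled by eye puncture at various time points; plasma levels by LC-MS/MS; parameters from individual animal data by non-compartmental analysis.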

Series [3] is described as follows: Bioavailability in C57BL/6J mouse at 10 mg/kg, ip by LC-MS/MS analysis. The format is ADME, organism-based. The note with it: in vivo. Put shortly: as §1
For series [4], the system named is Mus musculus. As to the kind of experiment: Protection against TNFalpha-induced mortality in C57BL/6J mouse assessed as survival rate at 3 mg/kg, ip pretreated for 17 mins followed by TNFalpha injection and subsequent compound treatment once in every 12 hrs measured every 30 mins up to 60 hrs post TNFalpha injection during compound dosing (reference value: 50%). The series is classed as functional.

Series [5] relates to Mus musculus. As to the kind of experiment: Protection against TNFalpha-induced mortality in C57BL/6J mouse assessed as survival rate at 6 mg/kg, ip administered as single dose 17 mins before TNFalpha injection measured every 30 mins up to 60 hrs post TNFalpha injection (reference value: 50%). The series is classed as functional.
Series [6] deals with Mus musculus. Nature of the series: Protection against TNFalpha-induced mortality in ip dosed C57BL/6J mouse assessed as increase in survival rate pretreated for 17 mins followed by TNFalpha injection and subsequent compound treatment once in every 12 hrs measured every 30 mins up to 60 hrs post TNFalpha injection during compound dosing. The format is functional, organism-based. The method in brief:
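C57BL/6 mice, 6-8 weeks, ~20 g, randomized (n = 6~10). Given 5.5 μg mTNFα (~0.25 mg/kg) IV in endotoxin-free PBS, 0.2 mL. Compound IP 17 min before TNFα: either once at 6 mg/kg or […], 1, 3 mg/kg then every 12 h; vehicle controls. Survival checked every 30 min to 60 h.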

The test system of series [7] is Mus musculus. Nature of the series: Protection against TNFalpha-induced spleen damage in C57BL/6J mouse assessed as reduction in immune cell infiltration at 0.3 to 3 mg/kg, ip pretreated for 17 mins followed by TNFalpha injection and subsequent compound treatment once in every 12 hrs measured 24 hrs post TNFalpha injection by hematoxylin and eosin staining based assay. The format is functional, organism-based. The method in brief: (§2)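 Mice given mTNFα IV; compound 0.3, 1, 3 mg/kg IP 17 min before and every 12 h. Killed 24 h post-TNFα. Organs fixed 24 h in 10% neutral buffered formalin, paraffin-embedded, 5-μm sections, H&E stained; ×200, at least three mice each.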

Series [8] relates to Mus musculus. As to the kind of experiment: Protection against TNFalpha-induced multiorgan damage in C57BL/6J mouse assessed as serum AST level at 0.3 to 3 mg/kg, ip pretreated for 17 mins followed by TNFalpha injection and subsequent compound treatment once in every 12 hrs measured 24 hrs post TNFalpha injection. The series is classed as functional, organism-based. Put shortly:
(§3)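 C57BL/6 mice given 4 μg mTNFα (~0.18 mg/kg) IV. Compound 0.3, 1, 3 mg/kg IP 17 min before and then every 12 h; vehicle controls. Blood taken 12 h and 24 h after TNFα. Assays: IL-6 and IL-1β; serum LDH, CK, AST, creatinine, BUN, amylase.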

For series [9], the system named is Mus musculus. Nature of the series: Protection against TNFalpha-induced multiorgan damage in C57BL/6J mouse assessed as serum creatinine level at 0.3 to 3 mg/kg, ip pretreated for 17 mins followed by TNFalpha injection and subsequent compound treatment once in every 12 hrs measured 24 hrs post TNFalpha injection. The format is functional, organism-based. Put shortly: as §3

In series [10] the test system is Mus musculus. Nature of the series: Protection against TNFalpha-induced spleen damage in C57BL/6J mouse assessed as reduction in macrophages infiltration at 0.3 to 3 mg/kg, ip pretreated for 17 mins followed by TNFalpha injection and subsequent compound treatment once in every 12 hrs measured 24 hrs post TNFalpha injection by hematoxylin and eosin staining based assay. The series is classed as functional, organism-based. Put shortly:
as §2

Series [11] deals with Mus musculus. As to the kind of experiment: Protection against TNFalpha-induced thymus damage in C57BL/6J mouse assessed as reduction in macrophages infiltration at 0.3 to 3 mg/kg, ip pretreated for 17 mins followed by TNFalpha injection and subsequent compound treatment once in every 12 hrs measured 24 hrs post TNFalpha injection by hematoxylin and eosin staining based assay. The series is classed as functional, organism-based. Put shortly:
as §2

For series [12], the system named is Mus musculus. As to the kind of experiment: Protection against TNFalpha-induced kidney damage in C57BL/6J mouse at 0.3 to 3 mg/kg, ip pretreated for 17 mins followed by TNFalpha injection and subsequent compound treatment once in every 12 hrs measured 24 hrs post TNFalpha injection by hematoxylin and eosin staining based assay. The series is classed as functional, organism-based. The method in brief:
as §2

The test system of series [13] is Mus musculus. As to the kind of experiment: Protection against TNFalpha-induced pancreas damage in C57BL/6J mouse at 0.3 to 3 mg/kg, ip pretreated for 17 mins followed by TNFalpha injection and subsequent compound treatment once in every 12 hrs measured 24 hrs post TNFalpha injection by hematoxylin and eosin staining based assay. The series is classed as functional, organism-based. The method in brief: as §2

The target of another series is T1, Cytochrome P450 1A2 (Homo sapiens, UniProt P05177).
T1 sequence (P05177 whole entry): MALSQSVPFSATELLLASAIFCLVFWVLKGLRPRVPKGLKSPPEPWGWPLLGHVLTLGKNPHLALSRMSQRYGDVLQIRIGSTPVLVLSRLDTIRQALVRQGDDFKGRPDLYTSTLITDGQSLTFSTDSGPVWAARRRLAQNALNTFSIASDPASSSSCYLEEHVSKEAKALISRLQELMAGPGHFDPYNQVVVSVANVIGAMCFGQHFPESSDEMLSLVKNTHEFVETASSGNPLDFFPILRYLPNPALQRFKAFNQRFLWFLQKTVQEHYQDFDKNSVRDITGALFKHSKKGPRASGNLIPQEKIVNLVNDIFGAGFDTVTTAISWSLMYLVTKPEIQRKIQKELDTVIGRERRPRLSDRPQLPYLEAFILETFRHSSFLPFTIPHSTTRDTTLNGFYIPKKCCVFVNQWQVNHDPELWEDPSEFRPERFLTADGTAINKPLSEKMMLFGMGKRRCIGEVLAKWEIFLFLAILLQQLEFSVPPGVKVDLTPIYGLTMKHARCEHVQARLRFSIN
As to the kind of experiment: Inhibition of CYP1A2 (unknown origin). The series is classed as ADME.

Another series deals with Cytochrome P450 2C19 (Homo sapiens, UniProt P33261). As to the kind of experiment: Inhibition of CYP2C19 (unknown origin). The series is classed as ADME.
Cytochrome P450 2C19, sequence (P33261 whole entry): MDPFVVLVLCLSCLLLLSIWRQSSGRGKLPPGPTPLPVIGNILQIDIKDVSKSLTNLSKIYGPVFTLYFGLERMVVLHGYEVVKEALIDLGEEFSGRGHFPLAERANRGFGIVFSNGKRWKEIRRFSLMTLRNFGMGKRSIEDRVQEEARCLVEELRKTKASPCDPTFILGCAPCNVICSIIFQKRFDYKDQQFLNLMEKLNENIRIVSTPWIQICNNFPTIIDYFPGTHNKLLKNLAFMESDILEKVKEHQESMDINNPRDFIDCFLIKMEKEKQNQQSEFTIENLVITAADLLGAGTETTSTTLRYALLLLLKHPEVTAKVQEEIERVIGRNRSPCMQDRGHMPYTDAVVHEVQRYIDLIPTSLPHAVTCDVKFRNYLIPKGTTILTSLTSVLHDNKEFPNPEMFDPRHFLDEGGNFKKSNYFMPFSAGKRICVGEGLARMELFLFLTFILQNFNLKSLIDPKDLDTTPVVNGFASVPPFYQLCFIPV
The target in series [14] is Voltage-gated inwardly rectifying potassium channel KCNH2 (Homo sapiens, UniProt Q12809). As to the kind of experiment: Inhibition of human ERG at 30 uM by manual patch clamp method. The method in brief: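 Manual patch clamp on hERG channel, tested up to 30 μM.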
Voltage-gated inwardly rectifying potassium channel KCNH2, sequence (Q12809 whole entry): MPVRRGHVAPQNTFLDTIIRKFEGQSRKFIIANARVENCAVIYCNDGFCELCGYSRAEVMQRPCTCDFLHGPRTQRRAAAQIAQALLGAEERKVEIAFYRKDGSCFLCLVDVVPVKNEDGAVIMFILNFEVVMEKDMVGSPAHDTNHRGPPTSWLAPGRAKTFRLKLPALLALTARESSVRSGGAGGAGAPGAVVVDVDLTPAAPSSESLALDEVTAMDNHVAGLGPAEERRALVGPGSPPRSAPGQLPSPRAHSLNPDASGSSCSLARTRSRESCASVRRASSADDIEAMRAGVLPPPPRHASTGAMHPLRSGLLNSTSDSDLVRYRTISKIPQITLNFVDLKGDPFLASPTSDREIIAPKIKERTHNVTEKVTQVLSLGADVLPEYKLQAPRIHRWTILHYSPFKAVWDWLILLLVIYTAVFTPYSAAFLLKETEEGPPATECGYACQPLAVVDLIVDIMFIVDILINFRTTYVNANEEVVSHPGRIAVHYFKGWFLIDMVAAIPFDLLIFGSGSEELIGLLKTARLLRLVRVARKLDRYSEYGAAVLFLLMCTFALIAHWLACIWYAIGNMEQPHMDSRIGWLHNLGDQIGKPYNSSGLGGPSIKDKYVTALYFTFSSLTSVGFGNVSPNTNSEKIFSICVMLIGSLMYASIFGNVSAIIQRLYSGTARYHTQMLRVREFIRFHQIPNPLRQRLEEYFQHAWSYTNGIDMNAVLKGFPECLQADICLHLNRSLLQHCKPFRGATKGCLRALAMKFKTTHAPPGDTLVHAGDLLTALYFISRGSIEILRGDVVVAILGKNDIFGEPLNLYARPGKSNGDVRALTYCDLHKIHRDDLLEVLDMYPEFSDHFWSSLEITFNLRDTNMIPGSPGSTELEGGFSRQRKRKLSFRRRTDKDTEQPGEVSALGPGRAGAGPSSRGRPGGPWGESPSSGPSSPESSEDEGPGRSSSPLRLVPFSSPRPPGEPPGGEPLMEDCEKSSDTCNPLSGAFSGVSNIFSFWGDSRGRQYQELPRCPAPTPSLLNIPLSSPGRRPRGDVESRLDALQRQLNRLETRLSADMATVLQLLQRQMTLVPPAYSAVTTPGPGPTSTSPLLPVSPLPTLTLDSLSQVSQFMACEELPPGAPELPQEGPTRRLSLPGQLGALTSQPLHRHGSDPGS

Indoleamine 2,3-dioxygenase 1, sequence (P14902 whole entry): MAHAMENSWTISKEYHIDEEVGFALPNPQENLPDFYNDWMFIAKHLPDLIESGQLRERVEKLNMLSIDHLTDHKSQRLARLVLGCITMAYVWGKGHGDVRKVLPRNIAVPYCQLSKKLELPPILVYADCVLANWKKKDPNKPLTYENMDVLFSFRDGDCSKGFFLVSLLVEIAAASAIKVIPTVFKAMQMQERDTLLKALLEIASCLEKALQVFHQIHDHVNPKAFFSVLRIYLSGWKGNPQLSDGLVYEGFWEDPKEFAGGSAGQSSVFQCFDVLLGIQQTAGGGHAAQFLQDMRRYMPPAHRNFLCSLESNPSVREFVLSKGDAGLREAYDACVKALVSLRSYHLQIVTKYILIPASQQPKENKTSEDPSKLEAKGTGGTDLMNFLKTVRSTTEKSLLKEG

As to `CCC(C)(C)C(=O)N(O)Cc1ccccc1`, the Drug uptake result in the series with Brain is on record as “Active”. Moreover, the “inhibition (INH)” value in series [1] and in series [14] was “Not Active” throughout. The figures for the bioavailability in [2] and in series [3] were 22% and 100%, respectively. The survival at 3 mg/kg in the series with Mus musculus [4] turned out to be 100%. Also, in the series with Mus musculus [5], the survival at 6 mg/kg is 100%. Moreover, the Activity entry in the series with Mus musculus [6] was “Dose-dependent effect”. The outcome in the series with Mus musculus [7], in the series with Mus musculus [8], in the series with Mus musculus [9], with Mus musculus [10], with Mus musculus [11] and in the series on Mus musculus [12] was Active. In addition, the outcome in the series with Mus musculus [13] was Active. The IC50 on Cytochrome P450 1A2 and against Cytochrome P450 2C19 was over 50 µM in each case.
